Measured values reported in paper PMC4258842 (Nature communications, 2014).
“Also recorded” adds a separate entry of the source.

Columns and labels:
[1] = system: genes with FOXM1 promoter occupancy (ENCODE ChIP-seq, MCF-7); type: cell-based, human; conditions: ENCODE ChIP-seq datasets
Procedure, shortened: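 Differentially expressed genes at 3 h were defined as FDR < 0.01 and logFC > 0.3 […]. ENCODE FOX-family ChIP-seq peaks (MACS) shared by both duplicates were mapped to promoters (−2000 to +100 bp of TSS). Proportions were compared by chi-squared test. Temporal clusters came from fuzzy c-means (9 clusters, fuzzification 1.35) on 1552 genes with abs(logFC) > 0.75.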

[2] = system: MDA-MB-231 ER-negative breast cancer cells; test: Cell viability assay, MDA-MB-231 cells; type: cell-based; conditions: Homo sapiens, MDA-MB-231, 72 h
Procedure, shortened: (§1)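 Cell lines came from ECACC. MCF-7 and MDA-MB-231 were grown in DMEM + 10% FBS, and PEO-1 in RPMI + 10% FBS. Cells were exposed to test compound for 72 h. GI50 is the concentration giving 50% growth inhibition.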

[3] = system: CDC25B expression in MDA-MB-231 cells; test: CDC25B expression in MDA-MB-231 cells; type: cell-based, human; conditions: 3 h treatment
Procedure, shortened: (§2)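 MDA-MB-231 (DMEM + 10% FBS) or PEO-1 (RPMI + 10% FBS) cells were exposed to test compound for 3 h. CDC25B transcript was measured by qRT-PCR with commercial gene-specific primer sets, with ACTB and YWHAZ primer sets also run.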

[4] = system: CDC25B expression in PEO-1 cells; test: CDC25B expression in PEO-1 cells; type: cell-based, human; conditions: 3 h treatment
Procedure, shortened: as §2

[5] = target: T1, FOXM1 DBD-DNA interaction (Homo sapiens, UniProt Q08050); test: EMSA displacement of FOXM1 DBD-DNA interaction; type: binding
T1 sequence (Q08050 222-360): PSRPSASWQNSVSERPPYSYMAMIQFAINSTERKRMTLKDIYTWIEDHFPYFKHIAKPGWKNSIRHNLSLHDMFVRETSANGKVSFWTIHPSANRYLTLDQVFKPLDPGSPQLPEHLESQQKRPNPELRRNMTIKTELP
Procedure, shortened: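 The DNA-binding domain of human FOXM1c was expressed as a GST fusion in E. coli BL21(DE3), induced with 1 mM IPTG at 18°C overnight. DBD (750 nM final) was preincubated with test compound 1.5 h at RT. FAM-labelled 16-bp consensus dsDNA (15 nM final) was added for 15 min. Samples ran on 6% retardation gels and were imaged by fluorescence.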

[6] = system: MCF-7 breast cancer cells; test: 72 h growth inhibition in MCF-7 cells; type: cell-based; conditions: Homo sapiens, MCF7, 72 h, read-out: GI50 (50% growth inhibition)
Procedure, shortened: as §1

[7] = system: FOXM1 occupancy at CCNB1 and CDC25B gene promoters; test: FOXM1 ChIP followed by qRT-PCR in MCF-7 cells; type: cell-based, human; conditions: 6 h treatment
Procedure, shortened: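 MCF-7 cells at 70% confluence were treated 6 h with test compound or DMSO. Cells were crosslinked with 1% formaldehyde 10 min at RT, quenched with glycine, lysed and sonicated. Immunoprecipitation used 3 μg rabbit polyclonal anti-FOXM1 on protein-A beads overnight, with elution at 65°C for 16 h. SYBR qPCR (40 cycles) amplified CDC25B and CCNB1 promoters. Enrichment was normalized to a cyclin D1 intergenic control region.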

20S proteasome = 20S proteasome activity assay; type: biochemical; conditions: 10 μM inhibitor, 37°C, 90 m
Procedure, shortened: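 Recombinant 20S proteasome with an AMC-linked peptide substrate that fluoresces on cleavage. Substrate dilution of 1:200 was chosen from an AMC standard curve. Test compound at 10 μM or DMSO control was mixed with enzyme and substrate and incubated 90 min at 37°C. Fluorescence was read at 380/460 nm and normalized to DMSO, with MG-132 as reference inhibitor.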

[8] = system: FOXM1 target gene transcripts in MCF-7 cells; test: RNA-seq differential expression in MCF-7 cells; type: cell-based, human; conditions: 6 h
Procedure, shortened: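 MCF-7 cells were treated for 3, 6 or 9 h, in three replicates per time point, against 0 h controls. TruSeq libraries gave 100-nt single-end reads, which were adapter/quality trimmed, aligned to hg19 and counted per gene. Differential expression used the edgeR exact test with library-size (CPM) normalization, and FDR < 0.01 counted as significant.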

FOXM1 in MCF-7 cells = test: Western blot of total lysate and chromatin fraction of treated MCF-7 cells; type: cell-based, human; conditions: 6 h, 20 μM
Procedure, shortened: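 MCF-7 cells were treated 6 h with test compound or DMSO. Whole-cell RIPA lysates and isolated chromatin pellets (sonicated in Laemmli buffer) ran on 8–16% Tris-glycine gels. Blots were probed overnight at 4°C with anti-FOXM1 (1:1000), actin (1:5000) or histone H3 (1:10000), then with IR-dye secondaries. FOXM1 was quantified relative to actin (lysate) or H3 (chromatin).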

[9] = system: PEO-1 ovarian cancer cells; test: Cell viability assay, PEO-1 cells; type: cell-based; conditions: Homo sapiens, PEO1, 72 h
Procedure, shortened: as §1

FOXM1 DBD (GST fusion) [10] = target: T2, FOXM1 DBD (GST fusion) (Homo sapiens, UniProt Q08050 222-360); test: competition
T2 sequence: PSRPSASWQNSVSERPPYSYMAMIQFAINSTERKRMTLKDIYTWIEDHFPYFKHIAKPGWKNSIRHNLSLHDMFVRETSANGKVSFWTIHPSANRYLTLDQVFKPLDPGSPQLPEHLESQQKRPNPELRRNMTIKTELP

FOXM1 DBD (GST fusion) [11] = target: T2, FOXM1 DBD (GST fusion); test: fluorescence polarization
FOXM1 DBD (GST fusion) [12] = target: T2, FOXM1 DBD (GST fusion); test: fluorescence polarization; remark: listed apart in the source
[13] = target: T3, FOXM1 full length (FOXM1c, GST fusion) (Homo sapiens, UniProt Q08050 1-763); test: fluorescence polarization
T3 sequence: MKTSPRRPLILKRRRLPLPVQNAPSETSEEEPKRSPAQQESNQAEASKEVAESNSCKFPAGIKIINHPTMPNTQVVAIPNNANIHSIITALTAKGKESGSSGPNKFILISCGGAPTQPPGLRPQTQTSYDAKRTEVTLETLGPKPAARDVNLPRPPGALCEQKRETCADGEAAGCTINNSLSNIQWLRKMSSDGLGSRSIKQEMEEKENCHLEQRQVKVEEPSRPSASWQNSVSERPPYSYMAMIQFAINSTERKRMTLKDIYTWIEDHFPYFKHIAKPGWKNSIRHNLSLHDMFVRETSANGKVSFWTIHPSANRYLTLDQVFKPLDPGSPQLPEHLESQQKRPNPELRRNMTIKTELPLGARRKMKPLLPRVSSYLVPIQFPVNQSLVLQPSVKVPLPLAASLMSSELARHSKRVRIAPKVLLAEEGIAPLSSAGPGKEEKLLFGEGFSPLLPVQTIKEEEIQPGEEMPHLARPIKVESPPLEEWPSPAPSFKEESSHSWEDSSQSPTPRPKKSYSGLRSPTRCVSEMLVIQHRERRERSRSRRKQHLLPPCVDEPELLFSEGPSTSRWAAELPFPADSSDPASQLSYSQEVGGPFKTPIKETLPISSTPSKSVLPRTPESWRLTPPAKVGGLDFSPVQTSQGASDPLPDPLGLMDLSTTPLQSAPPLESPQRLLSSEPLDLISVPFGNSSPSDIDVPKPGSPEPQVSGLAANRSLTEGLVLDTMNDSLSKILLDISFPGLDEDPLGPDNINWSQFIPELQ

FOXM1 DBD (GST fusion) [14] = target: T2, FOXM1 DBD (GST fusion); test: EMSA

Nc1c(C(=O)Nc2ccc(F)cc2)sc2nc(-c3cccs3)cc(C(F)(F)F)c12 [FDI-6, 3-amino-N-(4-fluorophenyl)-6-(thiophen-2-yl)-4-(trifluoromethyl)thieno[2,3-b]pyridine-2-carboxamide]
enrichment of differentially expressed genes for promoter occupancy of other FOX transcription factors (FOXA1, FOXA2, FOXP2) [1]: did not show enrichment
GI50 [2]: 21.8 µM
CDC25B expression [3]: down-regulates
CDC25B expression [4]: down-regulates
IC50 [5]: 22.5 ± 12.3 µM
GI50 [6]: 18 ± 3 µM
change in FOXM1 occupancy at CCNB1 gene promoter [7]: −0.68 log2 fold
change in FOXM1 occupancy at CDC25B gene promoter [7]: −0.64 log2 fold
inhibition of the 20S proteasome (20S proteasome): did not inhibit; also recorded: inactive
AURKA transcript change [8]: −0.83 log2 fold change
CCNA2 transcript change [8]: −0.65 log2 fold change
CCNB1 transcript change [8]: −0.86 log2 fold change
CDKN3 transcript change [8]: −0.739 log2 fold change
CENPA transcript change [8]: −0.61 log2 fold change
KIF20A transcript change [8]: −1.22 log2 fold change
NEK2 transcript change [8]: −0.86 log2 fold change
PLK1 transcript change [8]: −0.92 log2 fold change
decrease of chromatin bound FOXM1 (FOXM1 in MCF-7 cells; MCF-7 cells, normalized to Histone H3): ~50%
overall amount of FOXM1 protein (FOXM1 in MCF-7 cells; MCF-7 total lysate, normalized to Actin): unaffected
GI50 [9]: 18.1 µM

C=C(NC(=O)C(=C)NC(=O)c1csc(C2=N[C@@H]3c4csc(n4)[C@H]4NC(=O)c5csc(n5)[C@H]([C@](C)(O)[C@@H](C)O)NC(=O)[C@H]5CSC(=N5)/C(=C/C)NC(=O)[C@H]([C@@H](C)O)NC(=O)c5csc(n5)[C@]3(CC2)NC(=O)[C@H](C)NC(=O)C(=C)NC(=O)[C@H](C)NC(=O)[C@H]([C@@H](C)CC)N[C@@H]2C=Cc3c([C@H](C)O)cc(nc3[C@H]2O)C(=O)O[C@@H]4C)n1)C(N)=O [thiostrepton, reference compound]
IC50 [5]: 45 ± 16.4 µM
GI50 [6]: 2.7 µM

B1: unlabeled FOXM1 consensus DNA, 16 bp (dsDNA)
DNA 1: AAACAAACAAACAATC
DNA 2: GATTGTTTGTTTGTTT
IC50 (FOXM1 DBD (GST fusion) [10]): 57 ± 5 nM

B2: FOXM1 consensus DNA probe, 16 bp (dsDNA)
DNA 1: AAACAAACAAACAATC
DNA 2: GATTGTTTGTTTGTTT
Kd (FOXM1 DBD (GST fusion) [11]): 224 ± 30 nM
Kd (FOXM1 DBD (GST fusion) [12]): 158 nM
Kd [13]: 300 ± 64 nM
Kd (FOXM1 DBD (GST fusion) [14]): 301 ± 21 nM
